In ChEMBL document CHEMBL1121795, “Esters of isoguvacine as potential prodrugs” (J Med Chem, 1981):

Legend:
[1] = Half-life was measured in 10% human serum at 1 mM concentration; type: ADME
Summary of the method: (§1)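 Medium was 45 mL 0.5 M KCl, 0.5 mL phosphate buffer and 5.0 mL human serum (protein 69–78 mg/mL, BSA standard), N2-purged 2 h with pH held at 7.2–7.6 using 0.1 N HCl. Ester (0.05 or 0.5 mmol) was added; a pH-stat held 7.35 with 0.1 or 0.5 N NaOH at 37 °C. Half-life was calculated from base consumed.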

[2] = Half-life was measured in 10% human serum at 10 mM concentration; type: ADME; summary of the method: as §1
[3] = Half-life was measured in 0.5 M KCl at 10 mM concentration; type: ADME; settings: 0.5 M KCl solution
Summary of the method: (§2)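 Chemical stability was measured with 0.5 mmol ester in 50 mL 0.5 M KCl plus 0.5 mL pH 7.00 phosphate buffer (10 mM), at pH 7.35 and 37 °C. pH-stat titration with 0.5 N NaOH recorded base consumption against time for the 2 acid equivalents released. Pseudo-first-order half-life, mean of at least two runs.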

[4] = species on record: Mus musculus; assay: Compound was tested for anticonvulsant activity by measuring its effect on convulsions induced by isoniazide in mice.; type: functional
Summary of the method: (§3)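 Mice, at least five per group at each time point, received the ester ip; convulsions were induced 0.5, 1, 2, 3, 4, 5, 6, 17 and 24 h later. Value is the minimum effective anticonvulsant dose (mg/kg), with the time between dosing and onset of activity.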

[5] = species on record: Mus musculus; assay: Compound was tested for anticonvulsant activity by measuring its effect on convulsions induced by electroshock in mice.; type: functional; summary of the method: as §3
[6] = species on record: Mus musculus; assay: Compound was tested for anticonvulsant activity by measuring its effect on convulsions induced by bicuculline in mice.; type: functional; summary of the method: as §3
[7] = Half-life was measured in 10% human serum at 10 mM of ester; type: ADME; summary of the method: as §1
[8] = Half-life was measured in 0.5 M KCl at 10 mM dose.; type: ADME; settings: 0.5 M KCl solution; summary of the method: as §2
[9] = Half-life was measured in 10% human serum at 10 mM dose.; type: ADME; summary of the method: as §1
[10] = Half-life was measured in 10% human serum at 1 mM dose.; type: ADME; summary of the method: as §1

| half-life at 1000 µM [1] [h] | half-life at 10000 µM [2] [h] | half-life at 10000 µM [3] [h] | half-life at 10000 µM [7] [h] | half-life at 10000 µM [8] [h] | half-life at 10000 µM [9] [h] | half-life at 1000 µM [10] [h] | Compound | Anticonvulsant dose [4] [mg/kg] | Anticonvulsant dose [5] [mg/kg] | Anticonvulsant dose [6] [mg/kg] |
| --- | --- | --- | --- | --- | --- | --- | --- | --- | --- | --- |
| 0.06 | 0.25 | 11.7 | – | – | – | – | CCCC(=O)OCOC(=O)C1=CCNCC1.O=C(O)/C=C/C(=O)O | – | – | – |
| 0.03 | 0.28 | 12 | – | – | – | – | CCCCC(=O)OCOC(=O)C1=CCNCC1.O=C(O)/C=C/C(=O)O | – | – | – |
| 0.07 | 0.4 | 9.3 | – | – | – | – | O=C(O)/C=C/C(=O)O.O=C(OCOC(=O)c1ccccc1)C1=CCNCC1 | >160 | >80 | >80 |
| 0.03 | 0.14 | 10 | – | – | – | – | O=C(O)/C=C/C(=O)O.O=C(OCOC(=O)C1CCCCC1)C1=CCNCC1 | – | – | – |
| 4.6 | 14.9 | 17.1 | – | – | – | – | CC(C)(C)C(=O)OCOC(=O)C1=CCNCC1.O=C(O)/C=C/C(=O)O | >160 | 10 | 20 |
| 0.6 | 1.2 | 10.9 | – | – | – | – | CC(=O)OCOC(=O)C1=CCNCC1.O=C(O)/C=C/C(=O)O | 40 | 5 | >80 |
| – | – | – | 600 | – | – | – | Br.CCCCOC(=O)C1=CCNCC1 | >160 | 40 | 40 |
| – | – | – | 300 | – | – | – | Br.CCOC(=O)COC(=O)C1=CCNCC1 | – | – | – |
| – | – | – | 430 | – | – | – | COC(=O)C1=CCNCC1.Cl | – | – | – |
| 0.13 | 0.73 | 10.8 | – | – | – | – | CC(C)C(=O)OCOC(=O)C1=CCNCC1.O=C(O)/C=C/C(=O)O | – | – | – |
| 0.72 | 3.5 | 13.3 | – | – | – | – | CC(C)CC(=O)OCOC(=O)C1=CCNCC1.O=C(O)/C=C/C(=O)O | – | – | – |
| 2.3 | 7.9 | 15.7 | – | – | – | – | CCC(CC)C(=O)OCOC(=O)C1=CCNCC1.O=C(O)/C=C/C(=O)O | – | – | – |
| 0.06 | 0.32 | 13 | – | – | – | – | CCCCCC(=O)OCOC(=O)C1=CCNCC1.O=C(O)/C=C/C(=O)O | – | – | – |
| – | – | – | – | 11.1 | 0.54 | 0.17 | CCC(=O)OCOC(=O)C1=CCNCC1.O=C(O)/C=C/C(=O)O | 40 | >80 | >80 |
| – | – | – | – | – | – | – | Cl.O=C(O)C1=CCNCC1 [ISOGUVACINE HYDROCHLORIDE] | >160 | >80 | >80 |
